According to ChEMBL document CHEMBL5252513, “Identification of a Benzoisoxazoloazepine Inhibitor (CPI-0610) of the Bromodomain and Extra-Terminal (BET) Family as a Candidate for Human Clinical Trials” (J Med Chem, 2016):
Activity calls are given as the source filed them. The rule behind the calls is not given here.

How the values were obtained:
[1] = biological target: SWI/SNF-related matrix-associated actin-dependent regulator of chromatin subfamily A member 4 (Homo sapiens, UniProt P51532); experiment: Displacement of biotinylated JQ1 from BRG1 bromodomain (unknown origin) incubated for 20 mins by AlphaLISA assay
Sequence of SWI/SNF-related matrix-associated actin-dependent regulator of chromatin subfamily A member 4 (P51532 whole entry): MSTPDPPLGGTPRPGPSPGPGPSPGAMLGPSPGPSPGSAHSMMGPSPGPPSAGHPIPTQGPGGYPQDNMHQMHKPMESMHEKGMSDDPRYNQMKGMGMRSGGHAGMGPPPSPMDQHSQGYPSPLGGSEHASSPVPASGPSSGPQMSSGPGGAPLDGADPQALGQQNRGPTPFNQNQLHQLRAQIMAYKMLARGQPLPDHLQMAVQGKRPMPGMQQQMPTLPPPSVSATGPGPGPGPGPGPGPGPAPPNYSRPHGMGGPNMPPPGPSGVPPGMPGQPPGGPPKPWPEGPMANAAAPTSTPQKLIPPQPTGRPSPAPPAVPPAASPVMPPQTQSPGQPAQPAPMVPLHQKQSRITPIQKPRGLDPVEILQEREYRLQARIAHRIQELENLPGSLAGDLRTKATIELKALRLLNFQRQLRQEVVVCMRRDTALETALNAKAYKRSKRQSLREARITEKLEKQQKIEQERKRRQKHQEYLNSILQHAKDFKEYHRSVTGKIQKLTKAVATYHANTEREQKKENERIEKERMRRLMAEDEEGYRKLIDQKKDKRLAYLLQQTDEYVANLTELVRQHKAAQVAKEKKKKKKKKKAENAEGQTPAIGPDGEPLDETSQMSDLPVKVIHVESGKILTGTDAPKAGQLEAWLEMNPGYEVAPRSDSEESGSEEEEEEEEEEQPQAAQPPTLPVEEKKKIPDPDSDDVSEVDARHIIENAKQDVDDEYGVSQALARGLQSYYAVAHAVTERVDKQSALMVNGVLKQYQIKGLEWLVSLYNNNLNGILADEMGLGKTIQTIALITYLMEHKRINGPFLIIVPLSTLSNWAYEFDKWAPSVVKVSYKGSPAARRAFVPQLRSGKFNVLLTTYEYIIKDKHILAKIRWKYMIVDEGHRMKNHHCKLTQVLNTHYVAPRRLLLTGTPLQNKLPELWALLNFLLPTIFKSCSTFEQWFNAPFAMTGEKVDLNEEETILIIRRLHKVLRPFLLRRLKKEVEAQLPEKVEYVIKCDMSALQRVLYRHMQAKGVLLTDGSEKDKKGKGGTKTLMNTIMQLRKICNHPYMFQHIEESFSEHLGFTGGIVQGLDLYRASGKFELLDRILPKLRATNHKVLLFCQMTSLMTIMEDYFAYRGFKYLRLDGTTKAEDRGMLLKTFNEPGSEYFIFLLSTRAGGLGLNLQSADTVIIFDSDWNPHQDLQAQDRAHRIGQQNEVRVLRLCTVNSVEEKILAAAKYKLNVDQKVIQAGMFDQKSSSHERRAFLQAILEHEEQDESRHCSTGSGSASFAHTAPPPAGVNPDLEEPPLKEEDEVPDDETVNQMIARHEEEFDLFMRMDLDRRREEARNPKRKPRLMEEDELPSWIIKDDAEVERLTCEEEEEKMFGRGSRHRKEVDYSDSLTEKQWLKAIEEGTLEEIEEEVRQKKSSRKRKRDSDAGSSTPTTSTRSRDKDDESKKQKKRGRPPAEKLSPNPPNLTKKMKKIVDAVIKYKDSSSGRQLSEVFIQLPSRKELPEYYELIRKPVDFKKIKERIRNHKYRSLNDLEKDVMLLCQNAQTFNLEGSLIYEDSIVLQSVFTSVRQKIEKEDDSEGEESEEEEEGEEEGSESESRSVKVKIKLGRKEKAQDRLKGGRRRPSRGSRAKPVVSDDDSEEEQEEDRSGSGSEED

[2] = AUC (0 to infinity) in mouse at 30 mg/kg,po; assay type: ADME, organism-based; parameters: dose 30 mg/kg, route po; settings: in vivo
[3] = Tmax in rat at 5 mg/kg,po; assay type: ADME, organism-based; settings: in vivo
[4] = Volume of distribution at steady state in dog at 0.5 mg/kg,iv; assay type: ADME, organism-based, Canis lupus familiaris; settings: in vivo, read-out: Vdss
[5] = Initial plasma concentration in human patient with progression lymphoma at 300 mg,po QD and measured after 24 hrs; assay type: ADME; settings: read-out: C0
How it was run: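 Trough plasma concentration taken as concentration at 24 h after oral dosing, 300 mg cohort, patients with hematologic malignancies.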

[6] = AUC (0 to infinity) in mouse at 10 mg/kg,sc; assay type: ADME, organism-based; parameters: dose 10 mg/kg, route sc; settings: in vivo
[7] = Unbound AUC in mouse at 10 mg/kg,sc; assay type: ADME, organism-based; settings: in vivo
CREB-binding protein = CREB-binding protein (Homo sapiens, UniProt Q92793); experiment: Displacement of biotinylated JQ1 from CBP bromodomain (unknown origin) incubated for 20 mins by AlphaLISA assay
Sequence of CREB-binding protein (Q92793 whole entry, the tested form may be a part): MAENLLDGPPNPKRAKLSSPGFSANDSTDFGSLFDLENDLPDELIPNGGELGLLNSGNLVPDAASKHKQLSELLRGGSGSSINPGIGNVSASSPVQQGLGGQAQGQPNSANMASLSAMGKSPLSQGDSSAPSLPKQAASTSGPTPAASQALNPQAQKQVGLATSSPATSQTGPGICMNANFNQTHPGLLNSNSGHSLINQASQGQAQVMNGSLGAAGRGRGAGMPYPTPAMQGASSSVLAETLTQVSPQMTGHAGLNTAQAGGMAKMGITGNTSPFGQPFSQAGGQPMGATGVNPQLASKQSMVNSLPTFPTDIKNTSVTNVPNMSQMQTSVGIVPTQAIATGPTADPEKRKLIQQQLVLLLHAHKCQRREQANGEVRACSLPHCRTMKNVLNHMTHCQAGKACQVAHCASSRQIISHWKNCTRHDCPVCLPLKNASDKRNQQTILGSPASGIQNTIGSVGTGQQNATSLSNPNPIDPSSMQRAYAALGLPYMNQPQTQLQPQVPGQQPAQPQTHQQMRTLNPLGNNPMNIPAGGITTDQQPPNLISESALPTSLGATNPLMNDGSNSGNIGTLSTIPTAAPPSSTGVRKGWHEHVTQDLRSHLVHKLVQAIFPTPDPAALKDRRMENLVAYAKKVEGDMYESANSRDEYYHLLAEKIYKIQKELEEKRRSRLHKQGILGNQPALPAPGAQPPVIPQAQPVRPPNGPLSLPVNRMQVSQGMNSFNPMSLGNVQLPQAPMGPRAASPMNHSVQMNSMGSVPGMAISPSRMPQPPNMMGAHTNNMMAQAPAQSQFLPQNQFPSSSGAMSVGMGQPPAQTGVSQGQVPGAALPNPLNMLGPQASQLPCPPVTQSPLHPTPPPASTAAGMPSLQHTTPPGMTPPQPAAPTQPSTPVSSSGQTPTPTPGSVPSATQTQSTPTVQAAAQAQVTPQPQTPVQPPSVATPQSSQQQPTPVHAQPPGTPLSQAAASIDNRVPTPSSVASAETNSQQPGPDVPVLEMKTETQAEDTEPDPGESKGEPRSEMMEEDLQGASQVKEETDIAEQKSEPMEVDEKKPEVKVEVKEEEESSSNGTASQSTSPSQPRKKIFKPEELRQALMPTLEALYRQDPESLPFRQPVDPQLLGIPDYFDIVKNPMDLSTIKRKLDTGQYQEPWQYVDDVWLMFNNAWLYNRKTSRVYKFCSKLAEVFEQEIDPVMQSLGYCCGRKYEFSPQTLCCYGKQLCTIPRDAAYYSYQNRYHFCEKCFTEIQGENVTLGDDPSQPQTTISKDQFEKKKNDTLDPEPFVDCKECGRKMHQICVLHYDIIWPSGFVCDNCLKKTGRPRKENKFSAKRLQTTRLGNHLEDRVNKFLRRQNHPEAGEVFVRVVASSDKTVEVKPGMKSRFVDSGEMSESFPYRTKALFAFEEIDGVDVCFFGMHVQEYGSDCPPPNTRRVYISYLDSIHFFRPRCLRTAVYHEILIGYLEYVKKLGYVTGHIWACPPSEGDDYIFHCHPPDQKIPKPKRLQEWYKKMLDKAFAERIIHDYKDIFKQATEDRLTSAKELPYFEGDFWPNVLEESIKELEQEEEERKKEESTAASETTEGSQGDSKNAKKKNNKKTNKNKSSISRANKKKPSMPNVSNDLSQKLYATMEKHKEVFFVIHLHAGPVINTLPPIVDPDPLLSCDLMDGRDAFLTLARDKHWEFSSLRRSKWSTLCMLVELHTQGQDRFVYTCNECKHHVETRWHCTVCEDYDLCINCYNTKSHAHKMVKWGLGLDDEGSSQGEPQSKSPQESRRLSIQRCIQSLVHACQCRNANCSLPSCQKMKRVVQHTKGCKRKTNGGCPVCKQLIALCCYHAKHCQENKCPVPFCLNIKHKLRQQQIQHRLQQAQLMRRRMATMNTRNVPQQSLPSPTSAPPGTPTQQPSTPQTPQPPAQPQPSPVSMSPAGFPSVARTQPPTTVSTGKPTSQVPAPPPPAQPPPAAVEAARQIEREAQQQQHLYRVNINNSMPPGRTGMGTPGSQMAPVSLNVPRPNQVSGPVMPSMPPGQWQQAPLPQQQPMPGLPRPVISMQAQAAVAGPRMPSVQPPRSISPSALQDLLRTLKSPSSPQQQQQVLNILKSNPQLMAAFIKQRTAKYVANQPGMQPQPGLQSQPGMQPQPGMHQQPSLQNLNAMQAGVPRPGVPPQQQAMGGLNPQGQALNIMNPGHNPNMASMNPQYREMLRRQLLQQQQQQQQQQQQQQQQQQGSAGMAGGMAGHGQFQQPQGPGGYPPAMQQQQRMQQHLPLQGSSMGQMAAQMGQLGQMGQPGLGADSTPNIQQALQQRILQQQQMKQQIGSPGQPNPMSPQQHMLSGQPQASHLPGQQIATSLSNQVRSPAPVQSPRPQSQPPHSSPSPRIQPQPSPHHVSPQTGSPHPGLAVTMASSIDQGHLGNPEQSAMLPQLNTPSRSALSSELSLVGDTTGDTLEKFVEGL

[8] = biological target: T1, ATPase family AAA domain-containing protein 2 (Homo sapiens, UniProt Q6PL18); experiment: Binding affinity to ATAD2 bromodomain (unknown origin) incubated for 60 mins by TR-FRET assay
T1 sequence (Q6PL18 whole entry): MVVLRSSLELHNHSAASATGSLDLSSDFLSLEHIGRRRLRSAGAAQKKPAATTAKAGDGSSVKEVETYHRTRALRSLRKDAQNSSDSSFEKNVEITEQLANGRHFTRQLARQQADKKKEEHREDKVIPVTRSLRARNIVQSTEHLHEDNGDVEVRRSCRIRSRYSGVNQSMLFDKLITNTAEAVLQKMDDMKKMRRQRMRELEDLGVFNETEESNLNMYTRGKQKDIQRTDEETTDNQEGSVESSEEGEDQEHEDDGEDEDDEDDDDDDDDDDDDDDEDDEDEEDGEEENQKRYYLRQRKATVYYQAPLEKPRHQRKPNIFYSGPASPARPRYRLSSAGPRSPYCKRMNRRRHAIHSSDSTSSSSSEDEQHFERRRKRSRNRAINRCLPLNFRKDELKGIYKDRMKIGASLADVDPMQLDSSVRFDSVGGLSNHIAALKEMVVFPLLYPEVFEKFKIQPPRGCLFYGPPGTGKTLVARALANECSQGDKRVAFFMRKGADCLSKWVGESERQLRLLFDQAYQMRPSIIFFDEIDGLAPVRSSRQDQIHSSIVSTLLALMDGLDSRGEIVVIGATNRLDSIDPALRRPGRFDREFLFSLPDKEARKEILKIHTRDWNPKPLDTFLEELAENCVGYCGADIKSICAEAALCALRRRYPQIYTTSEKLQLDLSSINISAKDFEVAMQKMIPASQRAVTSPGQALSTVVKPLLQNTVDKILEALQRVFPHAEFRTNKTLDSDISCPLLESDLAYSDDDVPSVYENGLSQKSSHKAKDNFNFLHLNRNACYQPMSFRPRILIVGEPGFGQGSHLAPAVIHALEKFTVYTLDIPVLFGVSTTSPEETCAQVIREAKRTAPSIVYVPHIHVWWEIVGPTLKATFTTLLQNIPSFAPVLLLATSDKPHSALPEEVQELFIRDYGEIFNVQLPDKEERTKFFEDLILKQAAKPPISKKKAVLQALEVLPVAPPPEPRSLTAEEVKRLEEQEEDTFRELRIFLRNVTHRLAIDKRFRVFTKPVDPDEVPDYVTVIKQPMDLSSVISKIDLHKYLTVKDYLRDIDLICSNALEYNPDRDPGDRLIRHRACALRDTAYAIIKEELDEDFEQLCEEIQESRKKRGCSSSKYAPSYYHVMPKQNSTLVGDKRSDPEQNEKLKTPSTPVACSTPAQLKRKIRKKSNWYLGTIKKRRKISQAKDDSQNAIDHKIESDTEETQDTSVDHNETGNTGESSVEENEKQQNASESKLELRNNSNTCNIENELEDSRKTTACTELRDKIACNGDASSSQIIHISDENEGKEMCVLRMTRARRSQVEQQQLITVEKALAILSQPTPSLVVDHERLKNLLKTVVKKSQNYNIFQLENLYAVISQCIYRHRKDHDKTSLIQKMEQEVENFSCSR

Cytochrome P450 = experiment: Inhibition of CYP450 (unknown origin) at 10 uM; assay type: ADME, protein assay; settings: human
How it was run: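 Cytochrome P450 activity tested with compound at 10 µM against a number of common isoforms; time-dependent inhibition also assessed.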

MV4-11 [9] = experiment: Antitumor activity against human MV4-11 cells xenografted in BALB/c mouse assessed as tumor growth inhibition at 30 mg/kg,po QD for 28 days; assay type: functional; settings: MV4-11, 672 h, time 28 day, read-out: TGI
How it was run: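 Single-agent efficacy in MV-4-11 AML mouse xenograft. Tumor volume (mm3) and percent body-weight change were tracked over the treatment days.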

[10] = Toxicity against BALB/c mouse plasma xenografted with human MV4-11 cells assessed as body weight loss at 30 mg/kg,po QD for 28 days; assay type: organism-based; settings: in vivo, 672 h, time 28 day
How it was run: (§1)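 Body weight change (%) followed in MV-4-11 AML mouse xenograft during 28 days of oral single-agent dosing (30 mg/kg once or twice daily, 60 mg/kg once daily), vehicle PO BID as control.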

[11] = Toxicity against BALB/c mouse plasma xenografted with human MV4-11 cells assessed as body weight loss at 30 mg/kg,po BID for 28 days; assay type: organism-based; settings: in vivo, 672 h, time 28 day; how it was run: as §1
MV4-11 [12] = experiment: Antitumor activity against human MV4-11 cells xenografted in BALB/c mouse assessed as modest tumor growth inhibition at 10 mg/kg,sc BID for 28 days; assay type: functional, organism-based; settings: time 28.0 day
[13] = Toxicity in rat assessed as lymphoid depletion at 2 to 20 mg/kg,po QD consecutive for 14 days followed by 2 weeks recovery period; assay type: organism-based; settings: in vivo, 336 h, dose 2-20 mg/kg, time 14 day
How it was run: (§2)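 Oral suspension given once daily for 14 consecutive days (rat 2, 6, 20 mg/kg; dog 2, 4, 6 mg/kg) in dose range-finding and GLP repeat-dose studies, GLP arms with an added 2-week recovery period; histopathology and clinical pathology findings recorded.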

[14] = Toxicity in dog assessed as hypocellularity of bone marrow with associated anemia and thrombocytopenia at 2 to 6 mg/kg,po QD consecutive for 14 days followed by 2 weeks recovery period; assay type: organism-based, Canis lupus familiaris; settings: in vivo, 336 h, dose 2-6 mg/kg, time 14 day; how it was run: as §2
[15] = Toxicity in dog assessed as to mild to moderate hyperglycemia at 2 to 6 mg/kg,po QD consecutive for 14 days followed by 2 weeks recovery period; assay type: organism-based, Canis lupus familiaris; settings: in vivo, 336 h, dose 2-6 mg/kg, time 14 day; how it was run: as §2

Compound `Cc1noc2c1-c1ccccc1C(c1ccc(Cl)cc1)=N[C@H]2CC(N)=O` [PELABRESIB] has an IC50 [1] greater than 20 µM, an AUC(0-inf) [2] of 101 µM·h and a Tmax [3] of 1.2 h. The Vd [4] was 1.2 L/kg, the concentration at 24 h [5] was 220 nM and the AUC(0-inf) [6] was 49 µM·h. It also gave a fAUC [7] of 1.5 µM·h, an IC50 (CREB-binding protein) greater than 20 µM and an IC50 [8] greater than 80 µM. The “inhibition (INH)” value (Cytochrome P450) was “Not Active”, the inhibition in vivo at 30 mg/kg (MV4-11 [9]) was 41% and the Activity [10] was “Non-Toxic”. For the same compound, the Activity [11] was “Non-Toxic”, the Activity (MV4-11 [12]) was “Active” and the Activity [13] was “Toxic”. The Activity [14] was “Toxic” and the Activity [15] was “Toxic”.
